Measurements collected from several papers.
Each line is one published result; the experiments were not run side by side.
NUAK2: NUAK family SNF1-like kinase 2 (NUAK2, Homo sapiens, UniProt Q9H093)
PKN1: Serine/threonine-protein kinase N1 (PKN1, Homo sapiens, UniProt Q16512)
CTSV: Cathepsin L2 (CTSV, Homo sapiens, UniProt O60911)

COc1ncccc1-c1cnn2ccc(N3CCN(C(=O)OC(C)C)CC3)nc12 — remaining binding (NUAK2; binding, competition with immobilised ligand; 1 µM): 100%
Nc1ncc(-c2nc(N3CCOCC3)nc(N3CCOCC3)n2)c(C(F)F)n1 — remaining binding (Ribosomal protein S6 kinase alpha-6, N-terminal kinase domain (RPS6KA6, Homo sapiens, UniProt Q9UK32); binding, competition with immobilised ligand; 10 µM): 48%
CC(=O)c1c(O)c(C)c(O)c(Cc2c(O)c3c(c(C(=O)/C=C/c4ccccc4)c2O)OC(C)(C)C=C3)c1O — activity vs control (PKN1; enzyme activity, inhibitor; 1 µM): 84%
N=C(N)c1ccc2cc(OC(=O)c3ccc(N=C(N)N)cc3)ccc2c1 — inhibition (CTSV; enzyme activity, inhibitor; 10 µM): 27%
O=c1[nH]c2ccccc2n1C1CCN(Cc2ccc(-c3nc4cc5nc[nH]c5cc4nc3-c3ccccc3)cc2)CC1 — activity vs control (PKN1; enzyme activity, inhibitor; 1 µM): 77%
CC(C)C[C@H](NC(=O)[C@H]1O[C@@H]1C(=O)O)C(=O)NCCCCN=C(N)N — inhibition (CTSV; enzyme activity, inhibitor; 50 nM): 57%
Cc1nn(C)cc1-c1nc2c(N3CCN(Cc4ccc(Cl)cc4)CC3)c(Cl)cnc2[nH]1 — remaining binding (NUAK2; binding, competition with immobilised ligand; 1 µM): 32%
CN(C)C(=O)COC(=O)Cc1ccc(OC(=O)c2ccc(NC(=N)N)cc2)cc1 — inhibition (Matrix metalloproteinase-9 (MMP9, Homo sapiens, UniProt P14780, Q279R); enzyme activity, inhibitor; 10 µM): 8%
COc1ccc2c(c[n+](C)c3c4cc5c(cc4ccc23)OCO5)c1OC — activity vs control (PKN1; enzyme activity, inhibitor; 1 µM): 86%
